According to ChEMBL document CHEMBL4765243, “Discovery of Novel Bromophenol-Thiosemicarbazone Hybrids as Potent Selective Inhibitors of Poly(ADP-ribose) Polymerase-1 (PARP-1) for Use in Cancer” (J Med Chem, 2019):

Key:
[1] = Cytotoxicity against human HL7702 cells assessed as cell growth inhibition at 20 uM incubated for 48 hrs by MTT assay relative to control; type: cell-based; conditions: HL7702 (L02) cells
Caco-2 [2] = assay: Antiproliferative activity against human Caco-2 cells assessed as cell growth inhibition at 20 uM incubated for 48 hrs by MTT assay relative to control; type: functional
Bel-7402 [3] = assay: Antiproliferative activity against human Bel-7402 cells assessed as cell growth inhibition at 20 uM incubated for 48 hrs by MTT assay relative to control; type: functional
SK-OV-3 [4] = assay: Antiproliferative activity against human SK-OV-3 cells assessed as cell growth inhibition at 20 uM incubated for 48 hrs by MTT assay relative to control; type: functional
[5] = target: T1, Poly [ADP-ribose] polymerase 1 (Homo sapiens, UniProt P09874); conditions: dose 100.0 nM, time 30.0 min
HepG2 [6] = assay: Antiproliferative activity against human HepG2 cells assessed as cell growth inhibition at 20 uM incubated for 48 hrs by MTT assay relative to control; type: functional
HepG2 [7] = assay: Antiproliferative activity against human HepG2 cells assessed as cell growth inhibition incubated for 48 hrs by MTT assay; type: functional, cell-based; conditions: HepG2, 48 h
How it was run: (§1)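 Cells seeded in 96-well plates and exposed to compounds for 48 h; viability read by MTT. Each experiment repeated three times. SK-OV-3 grown in McCOY's 5A, Bel-7402 and HL-7702 in RPMI-1640, HepG2 in DMEM, Caco-2 in MEM.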

L02 = assay: Cytotoxicity against human HL7702 cells assessed as cell growth inhibition incubated for 48 hrs by MTT assay; type: cell-based; conditions: L02, 48 h; how it was run: as §1
Caco-2 [8] = assay: Antiproliferative activity against human Caco-2 cells assessed as cell growth inhibition incubated for 48 hrs by MTT assay; type: functional, cell-based; conditions: Caco-2, 48 h; how it was run: as §1
SK-OV-3 [9] = assay: Antiproliferative activity against human SK-OV-3 cells assessed as cell growth inhibition incubated for 48 hrs by MTT assay; type: functional, cell-based; conditions: SK-OV-3, 48 h; how it was run: as §1
Bel-7402 [10] = assay: Antiproliferative activity against human Bel-7402 cells assessed as cell growth inhibition incubated for 48 hrs by MTT assay; type: functional, cell-based; conditions: Bel-7402, 48 h; how it was run: as §1
[11] = target: Poly [ADP-ribose] polymerase 2 (Homo sapiens, UniProt Q9UGN5); assay: Inhibition of human recombinant N-terminal GST-tagged PARP-2 expressed in Baculovirus infected Sf9 cells assessed as reduction in NAD+-dependent ADP ribosylation using histone mixture (H2A and H2B) as substrate in presence of activated DNA incubated for 30 mins by chemiluminescence assay
[12] = Selectivity index, ratio of IC50 for inhibition of human recombinant N-terminal GST-tagged PARP-2 to IC50 for inhibition of human recombinant GST-tagged PARP-1
[13] = target: T1, Poly [ADP-ribose] polymerase 1; assay: Inhibition of human recombinant GST-tagged PARP-1 expressed in Escherichia coli assessed as reduction in NAD+-dependent ADP ribosylation incubated for 30 mins in presence and NAD by resazurin dye based fluorescence analysis

T1 sequence (P09874 whole entry): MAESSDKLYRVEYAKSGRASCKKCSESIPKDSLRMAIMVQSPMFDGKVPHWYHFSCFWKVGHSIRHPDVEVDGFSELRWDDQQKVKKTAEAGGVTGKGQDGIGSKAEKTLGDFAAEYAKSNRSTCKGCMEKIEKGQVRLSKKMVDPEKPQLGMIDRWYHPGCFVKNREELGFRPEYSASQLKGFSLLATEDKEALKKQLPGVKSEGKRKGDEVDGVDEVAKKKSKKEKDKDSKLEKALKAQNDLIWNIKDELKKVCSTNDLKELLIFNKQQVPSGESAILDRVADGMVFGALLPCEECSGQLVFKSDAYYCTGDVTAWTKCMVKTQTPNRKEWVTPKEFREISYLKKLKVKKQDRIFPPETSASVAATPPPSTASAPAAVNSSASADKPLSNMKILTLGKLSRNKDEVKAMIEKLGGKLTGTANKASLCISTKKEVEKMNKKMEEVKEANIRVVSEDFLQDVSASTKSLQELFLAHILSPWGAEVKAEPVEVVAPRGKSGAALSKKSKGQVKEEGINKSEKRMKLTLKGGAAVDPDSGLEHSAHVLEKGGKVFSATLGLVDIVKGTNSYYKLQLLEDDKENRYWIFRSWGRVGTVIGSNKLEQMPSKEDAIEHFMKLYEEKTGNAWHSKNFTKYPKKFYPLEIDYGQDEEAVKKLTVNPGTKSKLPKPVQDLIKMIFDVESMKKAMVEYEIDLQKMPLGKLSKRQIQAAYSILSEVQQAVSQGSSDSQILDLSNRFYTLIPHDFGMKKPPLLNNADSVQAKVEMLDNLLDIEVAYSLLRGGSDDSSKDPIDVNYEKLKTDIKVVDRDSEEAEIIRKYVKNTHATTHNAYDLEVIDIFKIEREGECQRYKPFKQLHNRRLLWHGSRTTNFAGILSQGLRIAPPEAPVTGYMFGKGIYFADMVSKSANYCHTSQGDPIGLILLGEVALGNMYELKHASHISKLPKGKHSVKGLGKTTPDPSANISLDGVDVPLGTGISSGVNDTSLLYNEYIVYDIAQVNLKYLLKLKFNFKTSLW
Chain of Poly [ADP-ribose] polymerase 2 (Q9UGN5 whole entry): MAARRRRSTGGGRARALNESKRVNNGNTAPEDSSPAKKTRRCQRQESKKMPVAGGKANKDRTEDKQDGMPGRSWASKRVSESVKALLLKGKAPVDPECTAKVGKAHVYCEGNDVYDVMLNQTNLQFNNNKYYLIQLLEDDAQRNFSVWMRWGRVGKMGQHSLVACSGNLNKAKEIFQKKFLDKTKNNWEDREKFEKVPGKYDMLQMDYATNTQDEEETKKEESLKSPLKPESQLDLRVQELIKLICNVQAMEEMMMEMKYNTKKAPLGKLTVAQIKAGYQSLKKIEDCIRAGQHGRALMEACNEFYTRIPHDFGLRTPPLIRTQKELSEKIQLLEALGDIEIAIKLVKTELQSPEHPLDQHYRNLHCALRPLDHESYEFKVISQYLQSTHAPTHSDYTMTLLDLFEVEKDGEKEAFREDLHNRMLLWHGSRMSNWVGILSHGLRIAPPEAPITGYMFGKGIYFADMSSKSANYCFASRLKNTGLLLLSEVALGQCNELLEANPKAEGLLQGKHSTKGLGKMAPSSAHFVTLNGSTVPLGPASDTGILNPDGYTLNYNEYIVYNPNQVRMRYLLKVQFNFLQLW

SMILES | inhibition at 48 h, 20 µM [1] [%] | inhibition at 20 µM (Caco-2 [2]) [%] | inhibition at 20 µM (Bel-7402 [3]) [%] | inhibition at 20 µM (SK-OV-3 [4]) [%] | inhibition [5] [%] | inhibition at 20 µM (HepG2 [6]) [%] | IC50 (HepG2 [7]) [µM] | IC50 (L02) [µM] | IC50 (Caco-2 [8]) [µM] | IC50 (SK-OV-3 [9]) [µM] | IC50 (Bel-7402 [10]) [µM] | IC50 [11] [µM] | Ratio IC50 [12] | IC50 [13] [µM]
Oc1ccc(/C=N/NC(=S)Nc2ccccc2)cc1O | 76.4 | 78.2 | 38.8 | < 0 | 40.7 | < 0 |  |  |  |  |  |  |  | 
COc1cc(Br)c(/C=N/NC(N)=S)cc1OC | 42.5 | 8.65 | 18.3 | 20.8 | 42.6 | 37.6 |  |  |  |  |  |  |  | 
COc1cc(/C=N/NC(=S)NCCCN2CCOCC2)cc(Br)c1OC | 24.7 | 36.9 | 39.4 | 37.7 | 33 | 35.2 |  |  |  |  |  |  |  | 
COc1cc(/C=N/NC(=S)Nc2cccc(C(F)(F)F)c2)cc(Br)c1OC | 58.6 | 21 | 26 | 63.3 | 38.3 | 36.4 |  |  |  |  |  |  |  | 
COc1cc(/C=N/NC(=S)Nc2ccc(F)cc2)c(Br)c(Br)c1OC | 85.1 | 24.5 | 54.6 | 66.3 | 46.6 | 60.5 |  |  |  |  |  |  |  | 
COc1ccc(/C=N/NC(=S)Nc2ccccc2)cc1O | 41.4 | 71.4 | 32.2 | 41.4 | 37.5 | 38 |  |  |  |  |  |  |  | 
COc1cc(/C=N/NC(N)=S)cc(Br)c1OC | 2.11 | 18.9 | 17.6 | < 0 | 23.2 | 61.1 |  |  |  |  |  |  |  | 
COc1cc(/C=N/NC(=S)Nc2ccc(Cl)cc2)c(Br)c(Br)c1OC | 85.5 | 44.8 | 51.5 | 81.2 | 38.2 | 62.7 | 13.4 | 3.5 | 10.1 | 15.3 | 13.9 |  |  | 
CCOC(=O)c1ccc(NC(=S)N/N=C/c2cc(Br)c(OC)c(OC)c2)cc1 | 84 | 55.5 | 39.4 | 60.4 | 43.7 | 59.3 | 8.55 | 8.8 | 13.7 | 13.7 | 9.87 |  |  | 
CNC(=S)N/N=C/c1cc(Br)c(OC)c(OC)c1 | 44.3 | 43.8 | 29.6 | 32.9 | 44.1 | 57.2 |  |  |  |  |  |  |  | 
COc1cc(Br)c(/C=N/NC(=S)Nc2ccccc2)cc1OC | 78.7 | 25.7 | 19.3 | 41.3 | 37 | 67 |  |  |  |  |  |  |  | 
CNC(=S)N/N=C/c1cc(OC)c(OC)c(Br)c1Br | 63.4 | < 0 | 3.9 | 18.3 | 32.2 | 38.9 |  |  |  |  |  |  |  | 
COc1cc(/C=N/NC(=S)Nc2ccc(Oc3ccccc3)cc2)c(Br)c(Br)c1OC | < 0 | < 0 | < 0 | 15 | 23.7 | < 0 |  |  |  |  |  |  |  | 
COc1cc(/C=N/NC(N)=S)cc(Br)c1O | < 0 | 35.6 | 32.3 | 21.6 | 42.9 | 29.6 |  |  |  |  |  |  |  | 
COc1cc(/C=N/NC(=S)Nc2ccc(F)cc2)cc(Br)c1OC | 68.6 | 49.1 | 48.2 | 42.4 | 38.1 | 32.3 |  |  |  |  |  |  |  | 
Oc1cc(/C=N/NC(=S)Nc2ccccc2)c(Br)c(Br)c1O | 94.5 | 76.4 | 73.1 | 54.6 | 45.9 | 72.9 | 7.08 | 5.65 | 9.34 | 5.12 | 12.3 |  |  | 

SMILES | inhibition at 48 h, 20 µM [1] [%] | inhibition at 20 µM (Caco-2 [2]) [%] | inhibition at 20 µM (Bel-7402 [3]) [%] | inhibition at 20 µM (SK-OV-3 [4]) [%] | inhibition [5] [%] | inhibition at 20 µM (HepG2 [6]) [%] | IC50 (HepG2 [7]) [µM] | IC50 (L02) [µM] | IC50 (Caco-2 [8]) [µM] | IC50 (SK-OV-3 [9]) [µM] | IC50 (Bel-7402 [10]) [µM] | IC50 [11] [µM] | Ratio IC50 [12] | IC50 [13] [µM]
COc1cc(/C=N/NC(=S)Nc2ccc(Cl)cc2)cc(Br)c1OC | 42.9 | 55.4 | 55.7 | 41.5 | 32.2 | 46.6 |  |  |  |  |  |  |  | 
COc1cc(/C=N/NC(N)=S)ccc1O |  |  |  |  | 28 |  |  |  |  |  |  |  |  | 
COc1cc(/C=N/NC(=S)Nc2ccc(Oc3ccccc3)cc2)cc(Br)c1OC | 75.9 | 76.3 | 33.8 | 32.3 | 27.7 | < 0 |  |  |  |  |  |  |  | 
COc1cc(/C=N/NC(=S)Nc2ccccc2)cc(Br)c1OC | 72.1 | 67.1 | 75.2 | 55.5 | 18.2 | 40 |  |  |  |  |  |  |  | 
COc1cc(/C=N/NC(=S)Nc2ccccc2)cc(Br)c1O | 40.7 | 62.9 | 25.3 | 56 | 35.5 | 62 |  |  |  |  |  |  |  | 
COc1ccc(/C=N/NC(N)=S)cc1O |  |  |  |  | 28.1 |  |  |  |  |  |  |  |  | 
COc1cc(/C=N/NC(=S)Nc2ccccc2)c(Br)c(Br)c1O | 27.8 | 34.9 | 39.5 | 65.5 | 12.5 | 57.1 |  |  |  |  |  |  |  | 
COc1cc(/C=N/NC(N)=S)c(Br)c(Br)c1O | < 0 | 24.9 | 44.8 | 28 | 61 | 50.8 |  |  |  |  |  | > 1 | > 3.94 | 0.254
COc1cc(/C=N/NC(=S)Nc2ccccc2)c(Br)c(Br)c1OC | 86.4 | 14.2 | 50.3 | 90.4 | 43.8 | 54.6 | 25.7 | 22.6 | 9.97 | 9.25 | 30.2 |  |  | 
COc1ccc(/C=N/NC(=S)Nc2ccccc2)c(Br)c1O | 46.9 | 82.4 | 36.4 | 62.1 | 42.9 | 65.6 |  |  |  |  |  |  |  | 
COc1cc(/C=N/NC(=S)Nc2ccccc2)ccc1O | 9.28 | 75.1 | 41 | 45.3 | 20.6 | 58.4 |  |  |  |  |  |  |  | 
NC(=S)N/N=C/c1cc(O)c(O)c(Br)c1 | 54.8 | 47.9 | < 0 | < 0 | 30.2 | < 0 |  |  |  |  |  |  |  | 
Oc1cc(/C=N/NC(=S)Nc2ccccc2)cc(Br)c1O | 86.4 | 72 | 63.5 | 76.2 | 28 | 67.9 | 9.29 | 13.4 | 22.7 | 14 | 13.1 |  |  | 
COc1ccc(/C=N/NC(N)=S)c(Br)c1O | 31.8 | 9.01 | 21.4 | 9.92 | 34.8 | 38.5 |  |  |  |  |  |  |  | 
NC(=S)N/N=C/c1cc(O)c(O)c(Br)c1Br | 82.9 | 53.6 | 69.3 | 60.7 | 37.1 | 65.8 | 16 | 13.5 | 16.4 | 19.2 | 19.6 |  |  | 
COc1cc(/C=N/NC(=S)Nc2cccc(C(F)(F)F)c2)c(Br)c(Br)c1OC | 71.1 | 6.4 | 12.7 | < 0 | 23 | 43.2 |  |  |  |  |  |  |  | 
